Data set [1] addresses T1, D(3) dopamine receptor (Homo sapiens, UniProt P35462). Description: Agonist activity at human D3 receptor expressed in CHO cells assessed as stimulation of quinpirole-induced mitogenesis relative to control. The format is cell-based. Details: concentration or dose not given beside the values.
Data set [2] is described as follows: Metabolic stability in rat liver microsomes assessed as parent compound remaining at 10 uM measured after 60 mins in presence of NADPH regenerating system by LC/MS/MS analysis. Particulars: read-out: Stability. The format is ADME, Microsome. A digest of the protocol:
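Compound at 10 μM final was incubated with rat liver microsomes at 0.5 mg/mL in 100 mM potassium phosphate, pH 7.4, with an NADPH regenerating system. Buprenorphine served as positive control. Parent disappearance was followed by LC/MS/MS, and percent remaining was reported at 60 min. Reactions were run in triplicate.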
For orientation: Microsomes from liver hold many membrane-bound enzymes, among them those of drug oxidation.

A short description of data set [3]: Cmax in Long-Evans rat brain at 10 mg/kg, po measured up to 24 hrs by LC/MS/MS analysis. The format is ADME, organism-based. Details: dose 10 mg/kg, route oral. The following applies: in vivo.
Data set [4] is described as follows: Tmax in Long-Evans rat brain at 10 mg/kg, po measured up to 24 hrs by LC/MS/MS analysis. The format is ADME, organism-based.
Data set [5] is described as follows: AUC (0 to t) in Long-Evans rat plasma at 10 mg/kg, po measured up to 24 hrs by LC/MS/MS analysis. The format is ADME, organism-based. Details: time < 24 hr, dose 10 mg/kg, route oral.
The nature of data set [6]: AUC (0 to t) in Long-Evans rat brain at 10 mg/kg, po measured up to 24 hrs by LC/MS/MS analysis. Type of data set: ADME, organism-based. Particulars: in vivo.
The target of data set [7] is T2, 5-hydroxytryptamine receptor 1A (Homo sapiens) (UniProt P08908).
T2 sequence (whole entry): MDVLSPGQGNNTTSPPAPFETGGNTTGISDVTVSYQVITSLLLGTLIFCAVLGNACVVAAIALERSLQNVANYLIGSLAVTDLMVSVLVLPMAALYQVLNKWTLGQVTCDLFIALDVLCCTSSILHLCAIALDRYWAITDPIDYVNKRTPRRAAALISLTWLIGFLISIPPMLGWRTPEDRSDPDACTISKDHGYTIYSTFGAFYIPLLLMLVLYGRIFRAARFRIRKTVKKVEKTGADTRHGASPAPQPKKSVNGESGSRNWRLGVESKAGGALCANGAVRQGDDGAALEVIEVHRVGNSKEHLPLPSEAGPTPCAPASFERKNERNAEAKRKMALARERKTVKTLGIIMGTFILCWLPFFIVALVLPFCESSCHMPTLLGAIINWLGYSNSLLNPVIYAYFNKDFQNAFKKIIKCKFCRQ
Description: Agonist activity at 5-HT1A receptor (unknown origin) assessed as stimulation of [35S]GTPgammaS binding relative to control. Type of data set: functional. For orientation: GTPγS resists hydrolysis and so accumulates on activated G proteins.

A short description of data set [8]: Tmax in Long-Evans rat plasma at 10 mg/kg, po measured up to 24 hrs by LC/MS/MS analysis. The format is ADME, organism-based.
The species named for the next data set is Homo sapiens. In words: Selectivity ratio of Ki for displacement of [3H]N-methylspiperone from human D2L receptor expressed in HEK293 cell membranes to Ki for displacement of [3H]N-methylspiperone from human D3 receptor expressed in HEK293 cell membranes. For orientation: Displacement assays read how much labelled ligand stays bound in the presence of the test substance.

Data set [9] deals with T1, D(3) dopamine receptor. In words: Agonist activity at human D3 receptor expressed in CHO cells assessed as stimulation of quinpirole-induced mitogenesis. The format is cell-based.
Data set [10] is described as follows: Cmax in Long-Evans rat plasma at 10 mg/kg, po measured up to 24 hrs by LC/MS/MS analysis. Type of data set: ADME, organism-based. Set-up: dose 10 mg/kg, route oral.
Data set [11] addresses T3, 5-hydroxytryptamine receptor 2C (Homo sapiens, UniProt P28335).
T3 sequence (P28335 whole entry): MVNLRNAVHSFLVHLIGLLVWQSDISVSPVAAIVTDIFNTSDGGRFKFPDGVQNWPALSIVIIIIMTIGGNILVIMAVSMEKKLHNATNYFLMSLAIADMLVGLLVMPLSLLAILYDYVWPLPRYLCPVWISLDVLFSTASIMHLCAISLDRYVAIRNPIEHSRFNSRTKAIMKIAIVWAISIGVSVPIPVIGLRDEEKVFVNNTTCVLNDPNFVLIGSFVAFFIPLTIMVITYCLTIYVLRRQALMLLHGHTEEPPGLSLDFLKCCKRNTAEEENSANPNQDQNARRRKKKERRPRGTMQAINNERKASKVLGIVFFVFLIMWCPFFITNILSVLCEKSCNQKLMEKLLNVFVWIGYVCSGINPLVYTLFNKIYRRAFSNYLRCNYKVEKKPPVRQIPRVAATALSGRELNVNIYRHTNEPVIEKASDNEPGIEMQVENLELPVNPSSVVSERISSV
Description: Displacement of [125I] DOI from 5HT2C receptor (unknown origin).

The next data set concerns the target D(2) dopamine receptor (Homo sapiens, UniProt P14416). Description: Displacement of [3H]N-methylspiperone from human D2L receptor expressed in HEK293 cell membranes measured after 60 mins by scintillation counting method. A digest of the protocol: (§1)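 Membranes from HEK293 cells stably expressing human D2L or D3 were used at 20 μg protein/well in EBSS buffer, pH 7.4, with 0.4 nM [3H]N-methylspiperone. Compounds were run as 10 half-log dilutions in triplicate for 1 h at rt, with nonspecific binding defined by 10 μM (+)-butaclamol. Reactions were filtered onto GF/B and counted by scintillation.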

Data set [12] concerns the target T1, D(3) dopamine receptor. In words: Displacement of [3H]N-methylspiperone from human D3 receptor expressed in HEK293 cell membranes measured after 60 mins by scintillation counting method. In a few lines:
as §1

Each structure is given as a SMILES string. A value given as a limit tells only on which side of the number the result lay.

T1 sequence (P35462 whole entry): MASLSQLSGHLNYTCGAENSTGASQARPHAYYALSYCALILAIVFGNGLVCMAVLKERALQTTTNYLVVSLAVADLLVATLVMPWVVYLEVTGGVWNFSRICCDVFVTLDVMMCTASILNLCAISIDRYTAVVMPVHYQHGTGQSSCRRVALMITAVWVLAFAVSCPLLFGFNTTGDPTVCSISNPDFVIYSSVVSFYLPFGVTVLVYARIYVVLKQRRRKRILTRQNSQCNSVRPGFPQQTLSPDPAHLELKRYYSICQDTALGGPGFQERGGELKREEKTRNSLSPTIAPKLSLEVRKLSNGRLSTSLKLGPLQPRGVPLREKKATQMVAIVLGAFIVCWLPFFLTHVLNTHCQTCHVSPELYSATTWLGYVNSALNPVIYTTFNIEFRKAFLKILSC
D(2) dopamine receptor, sequence (P14416 whole entry): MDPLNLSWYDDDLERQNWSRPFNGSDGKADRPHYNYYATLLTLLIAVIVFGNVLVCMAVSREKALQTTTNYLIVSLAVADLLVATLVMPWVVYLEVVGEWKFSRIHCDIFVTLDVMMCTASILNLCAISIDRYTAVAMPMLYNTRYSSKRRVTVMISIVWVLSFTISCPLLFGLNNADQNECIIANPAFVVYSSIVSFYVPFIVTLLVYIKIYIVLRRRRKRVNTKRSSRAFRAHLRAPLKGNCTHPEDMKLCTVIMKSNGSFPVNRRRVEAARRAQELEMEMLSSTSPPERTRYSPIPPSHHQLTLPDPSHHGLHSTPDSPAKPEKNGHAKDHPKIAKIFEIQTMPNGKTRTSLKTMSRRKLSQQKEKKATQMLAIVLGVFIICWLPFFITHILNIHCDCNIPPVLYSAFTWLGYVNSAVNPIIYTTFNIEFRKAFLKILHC

On to `CCc1cc(Cl)c(OC)c(N2CCN(C[C@@H](O)CCNC(=O)c3cc4ccccc4[nH]3)CC2)c1`, for which the Activity on D(3) dopamine receptor [1] is 17%. Also, the remaining at 1 h, 10 µM in data set [2] fell in the range of 57 to 86%. For the same compound, the Cmax in data set [3] amounted to 959.9 pmol/g. The time to peak (Tmax) (commonly the time at which the peak concentration occurs) in data set [4] was 4 h. Also, the area under the curve AUC(0-t) (commonly exposure summed from dosing to a finite time, without extrapolation to infinity) at 24 h in data set [5] was found to be 1.07 µM·h. This compound also gave an AUCt in data set [6] of 4360 pmol·h/g.

Consider `CCc1cccc(N2CCN(C[C@@H](O)CCNC(=O)c3cc4ccccc4[nH]3)CC2)c1Cl`, for which, in data set [7], the Activity worked out at 69%. Moreover, the remaining at 1 h, 10 µM in data set [2] lay within 57 to 86%. The Cmax in data set [3] is 2670 to 3670 pmol/g. For the same compound, the Tmax in data set [8] and in [4] was 2 h each time. In addition, the AUCt in data set [6] turned out to be 16665 pmol·h/g.

On to `CCc1cc(Cl)c(OC)c(N2CCN(C[C@@H](F)CCNC(=O)c3cc4ccccc4[nH]3)CC2)c1`, for which the Ratio Ki in the data set filed under Homo sapiens was determined as 535. For the same compound, the remaining at 1 h, 10 µM in [2] was in the range of 57 to 70%.

Take `CCc1cccc(N2CCN(CC(O)CCNC(=O)c3cc4ccccc4[nH]3)CC2)c1Cl` (racemic): the remaining at 1 h, 10 µM in [2] was 57 to 86%.

In the case of `CCc1cc2c(cc1N1CCN(CC(O)CCNC(=O)c3cc4ccccc4o3)CC1)OCO2` (stereo not drawn), the Ratio Ki in the data set listed under Homo sapiens is 61.

On to `CCc1cccc(N2CCN(CC(F)CCNC(=O)c3cc4ccccc4[nH]3)CC2)c1Cl` (racemic), for which, in the data set listed under Homo sapiens, the Ratio Ki was 327. Also, the EC50 (as a rule, the concentration giving half of the maximal effect) on D(3) dopamine receptor [9] was above 6.8 µM. For the same compound, the Activity on D(3) dopamine receptor [1] turned out to be 5.4%. The remaining at 1 h, 10 µM in [2] was 38%.

Consider `CCc1cc(Cl)c(OC)c(N2CCN(C[C@H](O)CCNC(=O)c3cc4ccccc4[nH]3)CC2)c1`, for which, on D(3) dopamine receptor [1], the Activity was determined as 17.7%. Besides, the remaining at 1 h, 10 µM in data set [2] is 57 to 86%. Besides, the Cmax in data set [3] was determined as 1796.6 pmol/g. Moreover, the time of peak concentration (Tmax) in [4] was 4 h. Also, in data set [5], the exposure AUC(0-t) at 24 h is 2.2 µM·h. This compound also returned an AUCt in [6] of 8412 pmol·h/g.

As for `CCc1cccc(N2CCN(C[C@H](O)CCNC(=O)c3cc4ccccc4[nH]3)CC2)c1Cl`, in [7], the Activity is 74%. The remaining at 1 h, 10 µM in data set [2] was in the range of 57 to 86%. For the same compound, the Cmax is 291 to 306 nM in data set [10] and 3850 pmol/g in data set [3]. In addition, the Tmax in data set [8] and in [4] was 2 h each time. This compound returned an AUCt in data set [6] of 21600 pmol·h/g.

Take `CCc1cc(Cl)c(OC)c(N2CCN(CC(F)CCNC(=O)c3cc4ccccc4o3)CC2)c1` (stereo not drawn): the Ratio Ki in the data set listed under Homo sapiens came to 108. Moreover, the EC50 at D(3) dopamine receptor [9] is above 4 µM. Further, on D(3) dopamine receptor [1], the Activity worked out at 5.1%. Further, the remaining at 1 h, 10 µM in data set [2] amounted to 12%.

In the case of `CCc1cc(Cl)c(OC)c(N2CCN(CC(F)CCNC(=O)c3cc4ccccc4[nH]3)CC2)c1` (racemic), in the data set filed under Homo sapiens, the Ratio Ki was 746. For the same compound, the concentration giving a half-maximal response (EC50) at D(3) dopamine receptor [9] is above 5.4 µM. Also, the Activity on D(3) dopamine receptor [1] stood at 2.7%. Besides, the inhibition constant (Ki) (in general, the equilibrium dissociation constant of an inhibitor or competing ligand from its target) in data set [11] was above 8.9 µM. Besides, in [2], the remaining at 1 h, 10 µM was determined as 75%.

Consider `CCc1cc(Cl)c(OC)c(N2CCN(C[C@H](F)CCNC(=O)c3cc4ccccc4[nH]3)CC2)c1`, for which, in the data set listed under Homo sapiens, the Ratio Ki is 1650. For the same compound, the remaining at 1 h, 10 µM in data set [2] is 57 to 70%.

Consider `CCc1cc(Cl)c(OC)c(N2CCN(CC(O)CCNC(=O)c3ccc4c(c3)OCO4)CC2)c1` (stereo not drawn), for which, in the data set listed under Homo sapiens, the Ratio Ki was determined as 15.

Regarding `CCc1cc(Cl)c(OC)c(N2CCN(CC(O)CCNC(=O)c3cc4ccccc4[nH]3)CC2)c1` (racemic), the remaining at 1 h, 10 µM in [2] was 57 to 86%.

Consider `CCc1cccc(N2CCN(CC(F)CCNC(=O)c3cc4ccccc4o3)CC2)c1Cl` (stereo not drawn), for which the Ratio Ki in the data set filed under Homo sapiens turned out to be 134. Moreover, at D(3) dopamine receptor [9], the EC50 was above 7.5 µM. The Activity at D(3) dopamine receptor [1] was found to be 15.5%; in [7], 43%. For the same compound, the remaining at 1 h, 10 µM in data set [2] amounted to 34%.

`CCc1cccc(N2CCN(C[C@H](F)CCNC(=O)c3cc4ccccc4[nH]3)CC2)c1Cl`: the Ratio Ki in the data set filed under Homo sapiens is 215. Further, the remaining at 1 h, 10 µM in [2] lay in the range of 57 to 70%.

For the compound `CCc1cccc(N2CCN(CC(O)CCNC(=O)c3ccc4c(c3)OCO4)CC2)c1Cl` (stereo not drawn), the Ki on D(2) dopamine receptor stood at 0.424 µM; at D(3) dopamine receptor [12], 0.00302 µM. The Ratio Ki in the data set filed under Homo sapiens was 140.

In the case of `CCc1cccc(N2CCN(C[C@@H](F)CCNC(=O)c3cc4ccccc4[nH]3)CC2)c1Cl`, in the data set filed under Homo sapiens, the Ratio Ki worked out at 1060. In data set [2], the remaining at 1 h, 10 µM was in the range of 57 to 70%.

The values are drawn from ChEMBL document CHEMBL4414587 (J Med Chem, 2019).
